Bioassay records: PubChem, several laboratories
Most compounds without a hit are left out; they make up all but 1.6% or so of the library.
PKA-R1A activ: activators of PKA-R1A complex; P00514+P68181; PKA-R1A dissociation, Cy5-IP20 fluorescence polarization; scaled: DMSO 0%, 113 µM cGMP 100%; activation, % at 11.4 µM; 340,000 tested, 0.083% active; AID 504707;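 active means percent activation above the mean of all tested compounds plus 3 SD, cut at about 19% in these data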;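 further: higher means more PKAc released from R1A so a rise in polarization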
PfG6PD inh: PfG6PD (Plasmodium falciparum) enzyme inhibition | PfGluPho enzyme, NADPH resazurin-diaphorase fluorescence | inhibition, % at 20 µM | 350,000 tested, 0.78% active | AID 504690;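 active means inhibition reaching at least a set limit at 20 µM in the primary screen, cut at about 59% in these data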;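 further: 0% = DMSO wells with substrate and 100% = DMSO wells lacking glucose-6-phosphate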
HKDC1 inhibitor: HKDC1 (human) hexokinase inhibition. Q2TB90. recombinant HKDC1, G6PDH/diaphorase resazurin coupled fluorescence. inhibition, % at 20 µM. 340,000 tested, 0.16% active;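 active means inhibition above about 35% when tested at 20 µM, limit read from the data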;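 further: plate controls were DMSO wells with enzyme for no effect and DMSO wells lacking enzyme for full effect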
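Material: recombinant HKDC1 hexokinase; Amount: HKDC1 at 5 µg/mL; Medium: Tris pH 8.0 buffer with MgCl2, Tween-20, BSA, BME; Schedule: 90 min reaction incubation at room temperature, dark; Technique: coupled resazurin fluorescence, excitation 525 nm, emission 613 nm.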
T cell HTS: modulates CD8 T cell binding to vesicles; 2C CD8+ T cell-vesicle binding, flow cytometry; active compounds read low; response (vesicle binding), % at 7 µM; 330,000 tested, 0.068% active;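 active means response, share of CD8 T cells binding vesicles, and their 90th percentile fluorescence all below set limits, cut at about 80% in these data, passing the limit was not always enough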;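 further: values below 100% mean blocked vesicle binding to the CD8+ T cells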
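material = purified 2C TCR transgenic mouse naive CD8+ T cells | controls = Unloaded micro-vesicles (low), QL9 vesicles with 0.7% DMSO (high) | detection = cytometric PE anti-B7-1 and Alexa647 anti-CD8 signals after 1% paraformaldehyde fixation | incubation = binding step 1.5 h, 37 °C, antibody labelling 20 min, ice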
ATG4B inhibitor: ATG4B (human) cysteine protease inhibition. inhibition, % at 8.33 µM. 340,000 tested, 0.51% active. Q9Y4P1. AID 504462. ATG4B cleavage of LC3-PLA2, NBD-HPC fluorescence, 1 h; in the data active means inhibition above about 40%
PKA-R2B act: activates the human PKA-R2B holoenzyme complex. P22694+P31323. PKA-R2B holoenzyme dissociation, Cy5-IP20 fluorescence polarization; R2B truncated from residue 108, S112A mutant; 0% DMSO only, 100% 113 µM cGMP. activation, % at 11.4 µM. 340,000 tested, 0.079% active. AID 504700;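 active means activation above a cutoff set at the mean over all compounds plus 3 SD, cut at about 18% in these data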;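 further: higher means more holoenzyme dissociation and a rise in polarization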
ATG4B confirm: confirmation of human ATG4B inhibitors; shares compounds with ATG4B inhibitor; ATG4B protease fluorescent substrate cleavage assay; inhibition, % at 8.33 µM; 320 tested, 92% active; AID 504757; in the data active means inhibition above about 39%
PLA2 ctr: PLA2 (human) inhibition in ATG4B counter-screen | shares compounds with ATG4B inhibitor | purified PLA2, NBD-C6-HPC fluorescence, 45 min | inhibition, % at 8.33 µM | 1,600 tested, 66% active; in the data active means inhibition above about 50%
* marks the source's active call; other numbers are inactive results; i = inactive; . = no result given.

SMILES	PKA-R1A activ	PfG6PD inh	HKDC1 inhibitor	T cell HTS	ATG4B inhibitor	PKA-R2B act	PLA2 ctr	others
CCOC(=O)c1cc(NC(=O)CCC(=O)O)ccc1N1CCCCC1	7	9	-3	315	-2	0	.
COc1ccc(S(=O)(=O)Nc2cccc(C(C)=O)c2)cc1Br	-5	-33	7	240	-3	4	.
CCn1cc(C(=O)NCc2cccc(C(F)(F)F)c2)c(=O)c2ccc(C)nc21	-5	16	2	79	53*	-7	50
COc1ccc(CNC(=O)c2cc3cccc(O)c3oc2=N)cc1	6	11	0	175	2	0	.
O=C(COc1ccc(S(=O)(=O)N2CCCC2)cc1[N+](=O)[O-])N1CCCC1	10	-3	1	170	-5	-5	.
O=C(c1cc(-c2ccc(Cl)cc2)n(-c2ccc(Cl)cc2)n1)N1CCOCC1	4	34	-4	346	-4	-7	.
S=C(Nc1ccc(Cl)cc1Cl)Nc1ccccc1Oc1ccccc1	-2	-7	0	297	72*	-1	79*
Cc1ccc(C(=O)NC(=S)Nc2ccccc2C(F)(F)F)cc1C	-4	13	4	469	45*	-8	47	ATG4B confirm=62*
COc1ccc(/C=C/c2onc(C)c2S(=O)(=O)N2CCC(C(=O)N3CCCCCC3)CC2)cc1	-6	6	-7	602	40*	-8	65*
CCOc1ccc(C(CC(=O)O)NC(=O)Cc2ccc(Cl)cc2)cc1 (stereo not drawn)	-6	-3	-4	202	-3	-8	.
CC(NC(=O)Cc1ccccc1)c1ccc(F)cc1 (stereo not drawn)	-1	-10	16	89	2	-8	.
Cc1c(Cl)cccc1NC(=S)NCc1cccn1C	-11	0	-3	614	47*	-3	66*
NC(=O)C1CCCCc2c1[nH]c1ccc(Cl)cc21 (stereo not drawn)	2	1	-2	124	56*	-9	51*
O=C(NC(=S)Nc1ccc(Cc2ccncc2)cc1)c1ccccc1F	-6	0	0	177	52*	-2	56*
Cc1cc(C)c(Nc2cc(S(=O)(=O)O)c(N)c3c2C(=O)c2ccccc2C3=O)c(C)c1	1	-4	13	341	49*	-5	72*
COc1ccc(NS(=O)(=O)N2CCCCC2)cc1	-1	-7	-7	.	3	-8	.
CCOC(=O)c1c(C)[nH]c(C)c1C(=O)COC(=O)/C=C/c1ccc(OC)cc1	-5	24	1	.	-12	-2	.
Cc1sc2ncnc(SCC(=O)N3c4ccccc4Sc4ccc(Cl)cc43)c2c1C	5	11	-5	232	17	-3	.
CC1c2[nH]c3ccccc3c2CCN1C(=O)Nc1ccccc1 (stereo not drawn)	3	12	0	189	-7	0	.
Cc1cn([C@H]2C[C@H](O)[C@@H](CNCc3ccc(CN(C)S(C)(=O)=O)o3)O2)c(=O)[nH]c1=O	12	8	.	.	.	11	.
Oc1ccc(Cl)cc1Sc1cc(Cl)ccc1O	-11	-34	4	.	47*	-3	25	ATG4B confirm=59*
N=C1/C(=C\c2ccc(OC(=O)c3ccccc3)cc2)C(=O)N=C2SC(N3CCOCC3)=NN12	6	-22	11	959	57*	11	76*
CC1(c2cccc(Br)c2)NC(=O)N(CC(=O)c2ccc3c(c2)OCO3)C1=O (stereo not drawn)	3	11	.	.	.	-2	.
O=C(c1ccccc1)N1CCN(C(=O)N2CCOCC2)CC1	5	-7	-4	340	-8	9	.
S=c1[nH]nc(-c2cc(-c3ccco3)[nH]n2)n1-c1ccccc1Cl	2	49	10	273	50*	9	-7
SMILES	PKA-R1A activ	PfG6PD inh	HKDC1 inhibitor	T cell HTS	ATG4B inhibitor	PKA-R2B act	PLA2 ctr	others
Cn1c(-c2c(N)n(CCc3ccccc3)c3nc4ccccc4nc23)nc2ccccc21	-9	34	-3	215	14	-7	.
O=[N+]([O-])c1cc(-c2nnc(-c3ccccc3)o2)ccc1Oc1ccc(Cl)cc1	13	-1	-9	521	-4	-6	.
Oc1ccccc1CN(Cc1ccco1)CC(O)COCc1ccc(Cl)cc1 (stereo not drawn)	-11	6	0	248	40*	-14	28
Cc1nn(Cc2c(F)c(F)c(F)c(F)c2F)c(C)c1NC(=O)c1cccc(COc2ccc(Cl)cc2)c1	-7	5	-8	.	57*	-20	68*
O=C(Oc1c(-c2ccccc2)c(=O)n2c3c(cccc13)CC2)c1ccc(F)cc1	10	2	7	697	66*	9	45	ATG4B confirm=62*
COc1cccc(N2CCN(CC(=O)Nc3ccccc3C(=O)NCCc3ccccc3)CC2)c1	3	25	-1	359	-41	-8	.
Clc1cccc(-c2nc(NCc3cccnc3)c3ccccc3n2)c1	-3	9	-3	364	64*	-2	70*
COc1cccc(S(=O)(=O)N(C)C[C@H]2OCc3cnnn3CCCC(=O)N([C@H](C)CO)C[C@H]2C)c1	0	-10	.	.	.	1	.
Nc1nc(-c2ccco2)c(-c2ccco2)s1	2	41	9	547	4	-3	.
COc1cc(C(N)=O)cc(Cl)c1OCc1ccccc1	-14	14	-4	171	60*	4	60*
O=C(COC(=O)CCNS(=O)(=O)c1ccccc1)NNC(=O)c1ccccc1	2	-21	-24	888	-3	-7	.
Nc1c(C=C2C=CC(=O)C=C2)c(=O)nc2snc(SCc3ccccc3)n12	0	-39	6	419	40*	-4	32	ATG4B confirm=76*
COc1ccccc1NS(=O)(=O)c1cccc(NC(=O)Nc2cccc(Cl)c2)c1	-4	3	-8	243	44*	-1	59*
Cn1c(=O)n(Cc2ccccc2Cl)c2ccccc21	-8	-14	-7	149	-3	-7	.
COc1ccc(NC(=O)CC(C)c2ccccc2)c([N+](=O)[O-])c1 (stereo not drawn)	-16	3	8	281	42*	-5	1
Cc1ccc(NC(=S)NNc2ccc([N+](=O)[O-])cc2S(=O)(=O)Nc2ccccc2C(=O)O)cc1C	-9	40	7	432	74*	-9	71*
O=C(Nc1nnc(S(=O)(=O)N2CCOCC2)s1)c1cccc(F)c1	-15	51	-6	395	-19	1	.
